Assay results: ChEMBL document CHEMBL1124462, “Synthesis, DNA binding, and biological evaluation of synthetic precursors and novel analogues of netropsin” (J Med Chem, 1989)
In brackets after ≈: the same amount, converted by molar mass.

Tests used:
Vero [1] = experiment: Minimum cytotoxic concentration required to cause a microscopically detectable alteration of normal cell morphology and show antiviral activity in african green monkey (Vero B) cells; assay type: functional; conditions: Chlorocebus sabaeus
HeLa [2] = experiment: Minimum inhibitory concentration required to reduce Coxsackie virus B4 induced cytopathogenicity by 50% in HeLa cells; assay type: functional; conditions: Homo sapiens
Method in brief: (§1)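 Cell cultures (PRK, HeLa or Vero B) are infected at 100 × CCID50. Cytopathogenicity is recorded once it reaches completion in the untreated virus-infected controls. The minimum inhibitory concentration is given in μg/mL.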

HeLa [3] = experiment: Minimum inhibitory concentration required to reduce polio virus -1 induced cytopathogenicity by 50% in HeLa cells; assay type: functional; conditions: Homo sapiens
HeLa [4] = experiment: Minimum inhibitory concentration required to reduce vesicular stomatitis virus induced cytopathogenicity by 50% in HeLa cells; assay type: functional; conditions: Homo sapiens
HeLa [5] = experiment: Minimum cytotoxic concentration required to cause a microscopically detectable alteration of normal cell morphology and show antiviral activity in HeLa cells; assay type: functional; conditions: Homo sapiens
Method in brief: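 HeLa cell cultures exposed to compound for the same duration as the antiviral assay, then examined microscopically. The minimum cytotoxic concentration is the lowest level causing detectable alteration of normal cell morphology. Values are in μg/mL.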

[6] = Minimum inhibitory concentration required to reduce herpes simplex virus-1 (KOS)induced cytopathogenicity by 50% in primary rabbit kidney cells (PRK); assay type: functional; conditions: Oryctolagus cuniculus
[7] = Minimum inhibitory concentration required to reduce herpes simplex virus-2 (G)induced cytopathogenicity by 50% in primary rabbit kidney cells (PRK); assay type: functional; conditions: Oryctolagus cuniculus
[8] = (§2) Minimum inhibitory concentration required to reduce vesicular stomatitis virus induced cytopathogenicity by 50% in primary rabbit kidney cells (PRK); assay type: functional; conditions: Oryctolagus cuniculus
Oryctolagus cuniculus = species: Oryctolagus cuniculus; experiment: Minimum cytotoxic concentration required to cause a microscopically detectable alteration of normal cell morphology and show antiviral activity in primary rabbit kidney (PRK) cells; assay type: functional
Sindbis virus = experiment: (§3) Minimum inhibitory concentration required to reduce Sindbis virus induced cytopathogenicity by 50% in african green monkey (VeroB) cells; assay type: functional; method in brief: as §1
Vero [9] = experiment: Minimum inhibitory concentration required to reduce parainfluenza virus-3 induced cytopathogenicity by 50% in african green monkey (VeroB) cells; assay type: functional, Human respirovirus 3; conditions: Chlorocebus sabaeus; method in brief: as §1
[10] = tested on: Mammalian orthoreovirus 1; experiment: Minimum inhibitory concentration required to reduce reovirus-1 induced cytopathogenicity by 50% in african green monkey (VeroB)cells; assay type: functional; method in brief: as §1
Semliki Forest virus = experiment: Minimum inhibitory concentration required to reduce semliki forest virus induced cytopathogenicity by 50% in african green monkey (VeroB) cells; assay type: functional; method in brief: as §1
Vero [11] = experiment: Minimum inhibitory concentration required to reduce Coxsackie virus B4 induced cytopathogenicity by 50% in african green monkey (VeroB) cells; assay type: functional, Coxsackievirus B4; conditions: Chlorocebus sabaeus; method in brief: as §1
Raji [12] = experiment: Dose required to inhibit Human B-Lymphoblast (Raji) cell proliferation by 50%; assay type: functional; conditions: read-out: CD50 (the source's name)
L1210 = experiment: Dose required to inhibit Murine leukemia (L1210) cell proliferation by 50%; assay type: functional; conditions: Mus musculus, read-out: CD50 (the source's name)
Nucleic Acid [13] = experiment: Association constant against the polynucleotide poly (dA-dT).; assay type: nucleic-acid assay
Method in brief: (§4)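 Competition with ethidium bromide binding at 25 °C in 0.01 M cacodylate buffer, pH 7.0, with 1.26 μM ethidium bromide and 1 μM polynucleotide. Bound ethidium is estimated from its fluorescence increase (V = 34 for poly(dA-dT), 25 for poly(dG-dC)). IC50 for 50% ethidium displacement comes from a fitted competition sigmoid. Kapp is calculated from IC50 assuming a binding size of four base pairs.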

[14] = Minimum inhibitory concentration required to reduce herpes simplex virus-2 (G) induced cytopathogenicity by 50% in primary rabbit kidney cells (PRK); assay type: functional; conditions: Oryctolagus cuniculus; method in brief: as §1
[15] = Minimum inhibitory concentration required to reduce herpes simplex virus-1 (KOS) induced cytopathogenicity by 50% in primary rabbit kidney cells (PRK); assay type: functional; conditions: Oryctolagus cuniculus; method in brief: as §1
[16] = tested on: Vesicular stomatitis virus; experiment: as §2; assay type: functional
[17] = Dose required to inhibit Human T-Lymphoblast (Molt/4F) cell proliferation by 50%; assay type: functional; conditions: read-out: CD50 (the source's name)
Vero [18] = experiment: as §3; assay type: ADME, cell-based; conditions: Chlorocebus sabaeus, read-out: MIC; method in brief: as §1
Nucleic Acid [19] = experiment: Association constant against polynucleotide poly (dG-dC); assay type: nucleic-acid assay; method in brief: as §4
FM3A = experiment: In vitro inhibition of FM3A (murine mammary carcinoma) cell proliferation.; assay type: functional; conditions: Mus musculus, read-out: CD50 (the source's name)
Human alphaherpesvirus 2 = experiment: Minimum inhibitory concentration required to reduce herpes simplex virus-2(G) induced cytopathogenicity by 50% in primary rabbit kidney cells (PRK); assay type: functional; method in brief: as §1
Human alphaherpesvirus 1 = experiment: Minimum inhibitory concentration required to reduce herpes simplex virus-1 (KOS) induced cytopathogenicity by 50% in primary rabbit kidney cells(PRK); assay type: functional; method in brief: as §1
Nucleic Acid [20] = experiment: Association constant against the polynucleotide poly(dA-dT); assay type: nucleic-acid assay; method in brief: as §4
Nucleic Acid [21] = experiment: Ratio of association constant of poly(dA-dT) and poly(dG-dC); assay type: nucleic-acid assay
Method in brief: (§5)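 Kapp for poly(dA-dT) and for poly(dG-dC) is each determined by ethidium bromide competition in 0.01 M cacodylate, pH 7.0, 25 °C, with 1.26 μM ethidium and 1 μM polynucleotide. IC50 comes from a fitted competition sigmoid and is converted to Kapp assuming a four-base-pair binding size. The ratio is taken between the two polynucleotides.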

[22] = Dose required to inhibit Murine mammary carcinoma (FM3A) cell proliferation by 50%; assay type: functional; conditions: Mus musculus, read-out: CD50 (the source's name)
Nucleic Acid [23] = experiment: Ratio of association constant of poly (dA-dT) and poly (dG-dC); assay type: nucleic-acid assay; method in brief: as §5
Raji [24] = experiment: Inhibition of Human B-Lymphoblast Raji cell proliferation; assay type: functional; conditions: read-out: CD50 (the source's name)

SMILES | MCC (Vero [1]) [µg/mL] | MIC (HeLa [2]) [µg/mL] | MIC (HeLa [3]) [µg/mL] | MCC (HeLa [5]) [µg/mL] | MIC [6] [µg/mL] | MIC [7] [µg/mL] | MCC (Oryctolagus cuniculus) | MIC (Sindbis virus) [µg/mL] | MIC (Vero [9]) [µg/mL] | MIC [10] [µg/mL] | MIC (Semliki Forest virus) [µg/mL] | MIC (Vero [11]) [µg/mL] | CC50 (Raji [12]) [µg/mL] | CC50 (L1210) [µg/mL] | MIC [16] [µg/mL] | CC50 [17] [µg/mL] | K app (Nucleic Acid [19]) [M⁻¹] | MIC (Human alphaherpesvirus 2) [µg/mL] | MIC (Human alphaherpesvirus 1) [µg/mL] | K app (Nucleic Acid [20]) [M⁻¹] | also measured
Nc1ncnc2c1ccn2[C@@H]1O[C@H](CO)[C@@H](O)[C@H]1O [TUBERCIDIN] | > 0.4 | 0.07 (≈ 0.263 µM) | 0.07 (≈ 0.263 µM) | > 0.4 | > 0.1 | > 0.1 | >0.4 µg/mL | 0.1 (≈ 0.376 µM) | 0.07 (≈ 0.263 µM) | 0.07 (≈ 0.263 µM) | > 0.4 | 0.07 (≈ 0.263 µM) |  |  |  |  |  |  |  |  | MIC (HeLa [4]): 0.07 µg/mL (≈ 0.263 µM); MIC [8]: 0.2 µg/mL (≈ 0.751 µM)
Cn1c(C(=O)NCCC#N)ccc1[N+](=O)[O-] | > 400 | > 200 |  | 400 |  |  | 400 µg/mL |  | > 100 | > 100 | > 100 | > 200 | > 50 | > 50 | 300 (≈ 1350 µM) | > 50 | < 100 |  |  |  | K app (Nucleic Acid [13]): < 100 M⁻¹; MIC [14]: > 200 µg/mL; MIC [15]: > 200 µg/mL; IC50 (Vero [18]): > 100 µg/mL
NC(=O)c1ncn([C@@H]2O[C@H](CO)[C@@H](O)[C@H]2O)n1 [RIBAVIRIN] | > 400 | 70 (≈ 287 µM) | 70 (≈ 287 µM) | > 200 | > 400 | > 400 | >400 µg/mL | 70 (≈ 287 µM) | 20 (≈ 81.9 µM) | 20 (≈ 81.9 µM) | 150 (≈ 614 µM) | 70 (≈ 287 µM) |  |  |  |  |  |  |  |  | MIC (HeLa [4]): 20 µg/mL (≈ 81.9 µM); MIC [8]: > 400 µg/mL
Cn1cc([N+](=O)[O-])cc1C(=O)NCCCNCCCCN | > 400 | > 400 |  | > 400 |  |  | >400 µg/mL | > 400 | > 200 | > 100 | > 400 | > 200 | > 200 | > 200 | > 400 | > 200 | 420000 | > 200 | > 200 | 1e+06 | CC50 (FM3A): > 200 µg/mL; Ratio (Nucleic Acid [21]): 2.38
Cn1cc(NC(=O)c2cc(NC(=O)CNC(=N)N)cn2C)cc1C(=O)NCCC(=N)N [NETROPSIN] | > 400 | > 100 | > 100 | > 100 | > 400 | > 400 | >400 µg/mL | > 400 | > 400 | > 400 | > 400 | > 400 | 139 (≈ 323 µM) | 295 (≈ 685 µM) |  | > 100 | 31000 |  |  |  | CC50 [22]: 321 µg/mL (≈ 746 µM); MIC (HeLa [4]): > 100 µg/mL; K app (Nucleic Acid [13]): 7.3e+08 M⁻¹; Ratio (Nucleic Acid [23]): 23500; MIC [8]: > 400 µg/mL
C[C@H](NC(=O)c1cc(NC(=O)c2cc([N+](=O)[O-])cn2C)cn1C)C(=O)N[C@@H](C)C(=O)N[C@@H](C)C(=O)OC(C)(C)C | > 400 | > 200 | > 400 | > 400 |  |  | >400 µg/mL | > 200 | > 400 | > 200 | > 200 | > 200 | > 100 | > 100 | > 100 | > 100 | 750 | > 200 | > 100 | < 100 | CC50 (FM3A): > 100 µg/mL; Ratio (Nucleic Acid [21]): < 0.13
Cn1cc(NC(=O)c2cc(NC(=O)CNC(=N)N)cn2C)cc1C(=O)NCCCNCCCCN | ≥ 200 | > 200 |  | > 200 | > 200 | > 200 | >=400 ug ml-1 | > 200 | > 200 | > 100 | > 200 | > 200 | > 200 | > 200 |  | > 200 | 7.6e+06 |  |  |  | CC50 [22]: > 200 µg/mL; K app (Nucleic Acid [13]): 2e+07 M⁻¹; Ratio (Nucleic Acid [23]): 2.63
Cn1cc(NC(=O)c2cc([N+](=O)[O-])cn2C)cc1C(=O)NCCC#N | > 40 | > 10 |  | > 40 |  |  | >40 µg/mL | > 10 | > 10 | > 10 | > 10 | > 10 |  | > 100 | > 10 | > 100 | < 100 | > 10 | > 10 | < 100 | CC50 (Raji [24]): > 100 µg/mL
Cn1cc(NC(=O)c2cc([N+](=O)[O-])cn2C)cc1C(=O)NCCC(=N)N | 400 | > 400 |  | > 400 |  |  | 400 µg/mL | > 300 | > 200 | > 100 | 300 (≈ 830 µM) | > 200 | > 100 | > 100 | > 100 | > 100 | < 100 | > 200 | > 200 | 12000 | Ratio (Nucleic Acid [21]): > 120
